Substrate: N[C@@H](Cc1c[nH]c2ccccc12)C(=O)O
Assay: Activity of human recombinant TDO expressed in Escherichia coli BL21 using L-tryptophan as substrate by measuring conversion of N-formylkynurenine into kynurenine per mg of protein after 30 mins by Michaelis-Menten steady state analysis
Method in brief: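 Crude extract of E. coli overexpressing recombinant human TDO (~3 μg total protein) was added to prewarmed mix: 50 mM phosphate pH 7.5, 20 mM ascorbate, 10 μM methylene blue, 500 IU/mL catalase and varied L-Trp. Run at 37 °C, stopped with TCA at 2 and 4 min, then 65 °C for 30 min. Kynurenine was read at 480 nm with Ehrlich's reagent against a kynurenine standard curve; rate taken from 2–4 min.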

B1: Tryptophan 2,3-dioxygenase (Homo sapiens), P48775 (protein)
chain: MSGCPFLGNNFGYTFKKLPVEGSEEDKSQTGVNRASKGGLIYGNYLHLEKVLNAQELQSETKGNKIHDEHLFIITHQAYELWFKQILWELDSVREIFQNGHVRDERNMLKVVSRMHRVSVILKLLVQQFSILETMTALDFNDFREYLSPASGFQSLQFRLLENKIGVLQNMRVPYNRRHYRDNFKGEENELLLKSEQEKTLLELVEAWLERTPGLEPHGFNFWGKLEKNITRGLEEEFIRIQAKEESEEKEEQVAEFQKQKEVLLSLFDEKRHEHLLSKGERRLSYRALQGALMIYFYREEPRFQVPFQLLTSLMDIDSLMTKWRYNHVCMVHRMLGSKAGTGGSSGYHYLRSTVSDRYKVFVDLFNLSTYLIPRHWIPKMNPTIHKFLYTAEYCDSSYFSSDESD
  Km: 167 µM
  Vmax: 97 µM/s

Source: ChEMBL document CHEMBL1811872, “Tryptophan 2,3-dioxygenase (TDO) inhibitors. 3-(2-(pyridyl)ethenyl)indoles as potential anticancer immunomodulators” (J Med Chem, 2011)
